Results filed as inconclusive are left out.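 Rule for the calls, unless noted: active = cell viability at or below a set limit in both duplicate runs, the limit being the all-compound median minus 4 SD (cut at about 23% in these data, passing the limit was not always enough); inconclusive = no clear call, values can overlap the other calls; inactive = the rest.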
How the values were obtained:
[1] = S. cerevisiae growth inhibition in permissive medium (OD615), pilot counter-assay for S. cerevisiae lifespan shortening project, permissive growth control (AID 705;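 active = growth inhibition above 25% in both replicates, a cutoff set 3 SD above the mean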); conditions: OD615, 24 h, at 10 µM, active compounds read high
Summary of the method: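 assay system = Saccharomyces cerevisiae strain carrying genetically modified DeaD replicative-lifespan system | medium = SC raffinose/galactose permissive medium | dosing = 10 µM single dose, 0.25% DMSO | schedule = 24 h compound exposure at 30 °C after 4 h pre-growth | measured by = OD at 615 nm | read-out basis = growth inhibition from lowered OD615 after 24 h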

[2] = S. cerevisiae growth inhibition in restrictive medium, OD615, pilot screen, restrictive growth control, yeast lifespan reduction project (AID 706;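 active = growth inhibition above a set limit, 3 SD over mean compound inhibition, in both replicates, cut at about 43% in these data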;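 note: modified DeaD lifespan yeast strain shifted to restrictive glucose medium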); conditions: OD615, 48 h, at 10 µM, active compounds read high
Summary of the method: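 Buffer or medium: CSMM-D glucose medium. Material: genetically modified Saccharomyces cerevisiae, DeaD replicative lifespan assay strain. Times: 48 h compound exposure at 30 °C. Measured by: optical density at 615 nm.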

[3] = doxorubicin toxicity protection in MRP-1 cells – H69AR cells, CellTiter-Glo, duplicate, MRP-1 activator project, pilot screen (AID 807;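 active = viability increase at or above a cutoff of the median across tested compounds plus 3 SD, cut at about 8.5% in these data, passing the limit was not always enough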;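 note: compound pretreatment 18-22 h then 72 h combined with doxorubicin; 0% = doxorubicin alone and 100% = vehicle without doxorubicin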); conditions: H69AR viability with doxorubicin, CellTiter-Glo luminescence; at 10 µM; active compounds read high
[4] = viability of HCT116 without oncogenic beta-catenin – human colon tumor cells, pilot screen (AID 823); conditions: HCT116 beta-catenin knockout viability, CellTiter-Glo, 60 h; at 10 µM; active compounds read low;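 note: 0% = wells killed by 20 µM Hyamine and 100% = untreated DMSO cell wells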
[5] = viability of PTEN-null HCT116 cells – cell-based, HCT116 clonal line, CellTiter-Glo, pilot screen (AID 824;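 active = viability at or below 27.92% in each of two runs, the all-compound median minus 4 SD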;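 note: 0% = 20 µM Hyamine control and 100% = vehicle cell control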); conditions: HCT116 PTEN-deleted viability, 60 h, at 10 µM, active compounds read low
[6] = RAM pathway blockade in budding yeast – dse1pr::URA3 reporter, 5-FOA selection, pilot screen (AID 869;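 active = inhibition over a set limit, the all-compound mean plus 3 SD, in both replicate runs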;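 note: 0% = DMSO wells with no growth and 100% = 10 µM 1-NA-PP1 with full growth; RAM network block rescues cells from 5-FOA so hits raise OD615 growth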); conditions: S. cerevisiae dse1pr::URA3 5-FOA growth, OD615, 2 d; at 10 µM; active compounds read high; strain carries analog-sensitive mutant Cbk1 kinase
[7] = RAM signaling pathway blockade in yeast – S. cerevisiae, Pdr1DBD-CYC8 efflux-inhibited sensitized strain, primary screen (AID 1298;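 active = RAM network inhibition above 8.4% in each of two replicates, 3 SD over the compound average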;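 note: 0% = DMSO untreated cells without growth and 100% = 10 µM 1-NA-PP1 full growth; higher means more yeast growth rescued from 5-FOA killing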); conditions: S. cerevisiae cbk1-as DSE1-URA3 strain, 5-FOA growth OD615, 2 d; at 50 µM; active compounds read high

CC1NC(=O)NC1CCCCC(=O)O (stereo unspecified)
inactive: growth inhibition [1] -6.38% | growth inhibition [2] 2.25% | viability increase [3] 1.3% | viability [4] 109% | viability [5] 104% | inhibition [6] 3.06% | RAM network inhibition [7] 2.65%

Cc1cc(C)n(/N=C/c2cccc(O)c2)c(=O)c1C(N)=O
inactive: growth inhibition [1] -22.8% | growth inhibition [2] -22.5% | viability increase [3] 1.95% | viability [4] 99.7% | viability [5] 100% | inhibition [6] 0.485% | RAM network inhibition [7] 4.4%

O=C(CCCn1c(=O)[nH]c2ccccc2c1=O)N1CCN(c2ccccn2)CC1
inactive: growth inhibition [1] -3.37% | growth inhibition [2] -16.9% | viability increase [3] -3.43% | viability [4] 98.3% | viability [5] 96.2% | inhibition [6] 2.37% | RAM network inhibition [7] 3.32%

COc1ccc(-c2nc3cnccn3c2Nc2ccc3c(c2)OCO3)cc1
inactive: growth inhibition [1] -10.7% | growth inhibition [2] 3.96% | viability increase [3] -6.6% | viability [4] 70.9% | viability [5] 62.8% | inhibition [6] -0.105% | RAM network inhibition [7] 0.16%

COc1ccc(NC(=O)N(CCC(C)C)C(C)c2ccccn2)c(OC)c1 (stereo unspecified)
inactive: growth inhibition [1] -5% | growth inhibition [2] 7.73% | viability increase [3] -3.52% | viability [4] 79.2% | viability [5] 85.6% | inhibition [6] 1.11% | RAM network inhibition [7] 3.79%

COCCNC(=O)CS(=O)(=O)Cc1nc(-c2ccc(C)cc2)oc1C
inactive: growth inhibition [1] -7.2% | growth inhibition [2] -29% | viability increase [3] -0.43% | viability [4] 95.1% | viability [5] 95.3% | inhibition [6] -0.325% | RAM network inhibition [7] 3.68%

Nc1ccccc1-c1nnc(SCc2ccccc2F)[nH]c1=O
inactive: growth inhibition [1] -8.6% | growth inhibition [2] 6.34% | viability increase [3] 2.02% | viability [4] 95.9% | viability [5] 89.9% | inhibition [6] 0.695% | RAM network inhibition [7] 4.24%

Cc1cc(-n2c(SCCC#N)nnc2-c2cccnc2)ccc1Cl
inactive: growth inhibition [1] -12.4% | growth inhibition [2] -22.3% | viability increase [3] -2.79% | viability [4] 98.7% | viability [5] 94.5% | inhibition [6] 3.32% | RAM network inhibition [7] 5.99%

O=C(CCSc1ccccc1)NCCSc1ccccn1
inactive: growth inhibition [1] -12.8% | growth inhibition [2] -12% | viability increase [3] -2.49% | viability [4] 96.3% | viability [5] 94.6% | inhibition [6] 2.69% | RAM network inhibition [7] 0.53%

CC1(C)CC2CC(C)(CN2C(=O)C23CCC(C)(C(=O)O2)C3(C)C)C1 (stereo unspecified)
inactive: growth inhibition [1] -6.75% | growth inhibition [2] -1.53% | viability increase [3] -1.13% | viability [4] 92.5% | viability [5] 91.1% | inhibition [6] 2.16% | RAM network inhibition [7] 4%

COC(=O)C1=C(C)N(C)C(C)=C(C(=O)OC)C1c1ccccc1C
inactive: growth inhibition [1] -18.8% | growth inhibition [2] -21.1% | viability increase [3] -0.42% | viability [4] 94.6% | viability [5] 87.7% | inhibition [6] 0.365% | RAM network inhibition [7] 3.87%

COC(=O)NCC(c1cccnc1)N1CCN(c2ccccc2F)CC1 (stereo unspecified)
inactive: growth inhibition [1] -5.28% | growth inhibition [2] -1.77% | viability increase [3] -0.18% | viability [4] 95.6% | viability [5] 102% | inhibition [6] 1.66% | RAM network inhibition [7] 1.57%

Cn1ccnc1SC(=O)N1c2ccccc2Sc2ccccc21
inactive: growth inhibition [1] 0.525% | growth inhibition [2] 0.605% | viability increase [3] -0.9% | viability [4] 88.8% | viability [5] 91.4% | inhibition [6] 1.25% | RAM network inhibition [7] 3.37%

Cc1cc(NC(=O)C2CC(c3ccc(F)cc3)=NO2)n(-c2ccccc2)n1 (stereo unspecified)
inactive: growth inhibition [1] -12.7% | growth inhibition [2] 2.08% | viability increase [3] 0.96% | viability [4] 97.1% | viability [5] 95.7% | inhibition [6] 1.16% | RAM network inhibition [7] -1.56%

Cc1ccccc1OCC(=O)Nc1ccccc1N1CCOCC1
inactive: growth inhibition [1] -1.63% | growth inhibition [2] 6.71% | viability increase [3] -5.31% | viability [4] 91.7% | viability [5] 84.7% | inhibition [6] 1.22% | RAM network inhibition [7] 6.55%

Cc1cc(-c2ccccc2)n2ncc(C#N)c2n1
inactive: growth inhibition [1] -0.51% | growth inhibition [2] 2.26% | viability increase [3] -1.18% | viability [4] 103% | viability [5] 98.8% | inhibition [6] 1.17% | RAM network inhibition [7] 2.36%

CCc1ccccc1N1CSC2=C(C#N)C(c3ccccc3F)CC(=O)N2C1 (stereo unspecified)
inactive: growth inhibition [1] -2.74% | growth inhibition [2] 35.3% | viability increase [3] -7.03% | viability [4] 78.8% | viability [5] 76.5% | inhibition [6] 0.905% | RAM network inhibition [7] 4.09%

O=C(NC1CCCc2ccccc21)C1CCN(c2c(N3CCCC3)c(=O)c2=O)CC1 (stereo unspecified)
inactive: growth inhibition [1] -5.2% | growth inhibition [2] -2.66% | viability increase [3] -3.06% | viability [4] 92.4% | viability [5] 90% | inhibition [6] 1.51% | RAM network inhibition [7] -0.37%

CCOC(=O)Cn1c(=O)oc2cc(S(=O)(=O)Nc3cc(Cl)ccc3OC)ccc21
inactive: growth inhibition [1] -2.69% | growth inhibition [2] -4.88% | viability increase [3] -2.35% | viability [4] 91.9% | viability [5] 89% | inhibition [6] 0.525% | RAM network inhibition [7] 4.96%

O=S(=O)(NCCSc1nc2ccccc2o1)c1ccccc1
inactive: growth inhibition [1] -8% | growth inhibition [2] -2.81% | viability increase [3] -1.25% | viability [4] 94.4% | viability [5] 89% | inhibition [6] -0.55% | RAM network inhibition [7] 6.51%

Cc1ccc(C)c2[nH]c(=O)c(CCNC(=O)CC(C)C)cc12
inactive: growth inhibition [1] -2.83% | growth inhibition [2] -10.7% | viability increase [3] -1.74% | viability [4] 103% | viability [5] 108% | inhibition [6] 1.75% | RAM network inhibition [7] 8.88%

CCc1nn(CC(=O)NCCCN2CCCC2=O)c(=O)c2cc3sccc3n12
inactive: growth inhibition [1] -8.81% | growth inhibition [2] -16.4% | viability increase [3] -2.31% | viability [4] 112% | viability [5] 108% | inhibition [6] 1.91% | RAM network inhibition [7] 0.36%

CC1CN(C(=O)Nc2ccc3snnc3c2)c2ccccc21 (stereo unspecified)
inactive: growth inhibition [1] -4.18% | growth inhibition [2] -6.81% | viability increase [3] -2.57% | viability [4] 82% | viability [5] 75% | inhibition [6] 2.52% | RAM network inhibition [7] 4.27%

O=C(C1CCC(=O)N1Cc1cccnc1)N1CCN(c2ccc(F)cc2)CC1 (stereo unspecified)
inactive: growth inhibition [1] -0.085% | growth inhibition [2] -9.05% | viability increase [3] -2.73% | viability [4] 90.1% | viability [5] 88.4% | inhibition [6] 0.585% | RAM network inhibition [7] 5.89%

Cc1nc2ccccn2c1C(=O)NC1CCCCC1
inactive: growth inhibition [1] 4.45% | growth inhibition [2] 1.56% | viability increase [3] -1.3% | viability [4] 101% | viability [5] 103% | inhibition [6] 1.17% | RAM network inhibition [7] -0.77%

CC1CCCN(c2nc3c(c(=O)[nH]c(=O)n3C)n2CCSc2ncccn2)C1 (stereo unspecified)
inactive: growth inhibition [1] -2.51% | growth inhibition [2] 2.04% | viability increase [3] -3.17% | viability [4] 97% | viability [5] 96.8% | inhibition [6] 1.14% | RAM network inhibition [7] 2.7%

CCOC(=O)NCc1ccc2[nH]c(C)cc2c1
inactive: growth inhibition [1] -16.1% | growth inhibition [2] -9.38% | viability increase [3] -1.52% | viability [4] 94.5% | viability [5] 97.1% | inhibition [6] -0.465% | RAM network inhibition [7] 4.71%

CCOC(=O)N1CCN(C(=O)c2cn(-c3ccc(C)c(C)c3)c(=O)c3ccccc23)CC1
inactive: growth inhibition [1] -10.6% | growth inhibition [2] -0.85% | viability increase [3] -2.69% | viability [4] 85.6% | viability [5] 94.4% | inhibition [6] 0.51% | RAM network inhibition [7] -0.53%

O=C(NCCN1C(=O)C2C3C=CC(C3)C2C1=O)Nc1ccc(Br)cc1 (stereo unspecified)
inactive: growth inhibition [1] -9% | growth inhibition [2] 9.2% | viability increase [3] -1.13% | viability [4] 103% | viability [5] 88.3% | inhibition [6] 0.81% | RAM network inhibition [7] 0.1%

Cc1nnc(Sc2nc3c(c(=O)[nH]c(=O)n3C)n2CCCc2ccccc2)s1
inactive: growth inhibition [1] -8.19% | growth inhibition [2] -13.4% | viability increase [3] -2.42% | viability [4] 95.1% | viability [5] 94.7% | inhibition [6] 1.21% | RAM network inhibition [7] 2.87%

Cn1c(=O)c2c(SCC(=O)c3ccccc3)nc(C3CC3)nc2n(C)c1=O
inactive: growth inhibition [1] 13.4% | growth inhibition [2] 7.46% | viability increase [3] -2.05% | viability [4] 76.8% | viability [5] 77.8% | inhibition [6] 1.17% | RAM network inhibition [7] -1.03%

CCc1cc2c(=O)c(-c3nc4ccccc4[nH]3)coc2c(CN2CCCC(C)C2)c1O (stereo unspecified)
inactive: growth inhibition [1] -3.79% | growth inhibition [2] 12.3% | viability increase [3] -0.47% | viability [4] 103% | viability [5] 92.8% | inhibition [6] -0.17% | RAM network inhibition [7] 0.56%

COc1ccc(-c2nnc3ccc(SCC(=O)N4CCCCCC4)nn23)cc1OC
inactive: growth inhibition [1] 1.58% | growth inhibition [2] -3.42% | viability increase [3] -4.16% | viability [4] 103% | viability [5] 109% | inhibition [6] 0.615% | RAM network inhibition [7] 0.05%

From PubChem BioAssay
